Converted amounts (≈) assume the structure as drawn. A value given as a limit tells only on which side of the number the result lay.

Consider five compounds from ChEMBL document CHEMBL1136741, “Role of the glycopeptide framework in the antibacterial activity of hydrophobic derivatives of glycopeptide antibiotics” (2003).

In assay [1] the test system is Enterococcus faecium. Briefly: Antibacterial activity against glycopeptide resistant Enterococcus faecium 569 strain. Format: functional. The procedure, abridged: (§1)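 MIC by broth microdilution in Mueller Hinton broth following NCCLS procedures. Compounds were dissolved in 10% DMSO in water, then diluted in broth. Final DMSO was 1.28% at 128 µg/mL antibiotic down to 0.0013% at 0.13 µg/mL. Repeat determinations were usually identical and always within 2-fold.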

Assay [2] concerns Enterococcus faecium. Description: Antibacterial activity against glycopeptide susceptible Enterococcus faecium 568 strain. Format: functional. An outline of the steps:
(§2)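 MIC by broth microdilution in Mueller Hinton broth following NCCLS procedures. Compounds dissolved in 10% DMSO in water, then diluted in broth; test range 128 to 0.13 µg/mL, final DMSO 1.28% to 0.0013% accordingly. Repeat determinations usually identical and always within 2-fold. Strain 533 is a clinical isolate; strain 602 is a clinical S. haemoliticus isolate.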

Assay [3] has as its system Enterococcus faecalis. Description: Antibacterial activity against glycopeptide resistant Enterococcus faecalis 560 strain. The assay is classed as functional. An outline of the steps: as §1
For assay [4], the system named is Enterococcus faecalis. Briefly: Antibacterial activity against glycopeptide susceptible Enterococcus faecalis 559 strain. Format: functional. The procedure, abridged:
as §2

The subject of assay [5] is Staphylococcus aureus. Briefly: Antibacterial activity against glycopeptide intermediate resistant Staphylococcus aureus 3797 strain. Format: functional. An outline of the steps:
as §1

Assay [6] deals with Staphylococcus aureus. Description: Antibacterial activity against glycopeptide intermediate resistant Staphylococcus aureus 3798 strain. Format: functional. The procedure, abridged:
as §1

The test system of assay [7] is Staphylococcus epidermidis. Briefly: Antibacterial activity against Staphylococcus epidermis 533 strain. The assay is classed as functional.
Assay [8] relates to Staphylococcus haemolyticus. Description: Antibacterial activity against Staphylococcus haemolyticus 602 strain.

As for `N[C@H]1C(=O)N[C@@H]2Cc3ccc(c(Cl)c3)Oc3cc4cc(c3O)Oc3ccc(cc3Cl)[C@@H](O)[C@@H]3NC(=O)[C@H](NC(=O)[C@@H]4NC(=O)[C@@H](NC2=O)c2cc(O)cc(c2)Oc2cc1ccc2O)c1ccc(O)c(c1)-c1c(O)cc(O)cc1[C@@H](C(=O)NCc1ccc(-c2ccc(Cl)cc2)cc1)NC3=O`, the MIC in assay [1] was found to be 4 µg/mL (≈ 2.86 µM); in assay [2], 0.25 µg/mL (≈ 0.179 µM); in assay [3] it was 8 µg/mL (≈ 5.72 µM); in assay [4], 0.25 µg/mL (≈ 0.179 µM); in assay [5], 1 µg/mL (≈ 0.715 µM); in assay [6], 1 µg/mL (≈ 0.715 µM). Moreover, the minimum inhibitory concentration (MIC) in assay [7] and in assay [8] was 0.13 µg/mL (≈ 0.0929 µM) each time.
As to `NC(=O)C[C@@H]1NC(=O)[C@H](N)[C@H](O)c2ccc(c(Cl)c2)Oc2cc3cc(c2O)Oc2ccc(cc2)[C@@H](O)[C@@H]2NC(=O)[C@H](NC(=O)[C@@H]3NC1=O)c1ccc(O)c(c1)-c1c(O)cc(O)cc1[C@@H](C(=O)NCc1ccc(-c3ccc(Cl)cc3)cc1)NC2=O`, the minimal inhibitory concentration (MIC) in assay [1] was 64 µg/mL (≈ 54.1 µM); in assay [2] it was 32 µg/mL (≈ 27.1 µM); in assay [3], 64 µg/mL (≈ 54.1 µM); in assay [4], 64 µg/mL (≈ 54.1 µM); in assay [5], 64 µg/mL (≈ 54.1 µM); in assay [6], 64 µg/mL (≈ 54.1 µM). Moreover, the results for the MIC in assay [7] and in assay [8] were 32 µg/mL (≈ 27.1 µM) and 64 µg/mL (≈ 54.1 µM), respectively.
Consider `CN[C@H](CC(C)C)C(=O)N[C@H]1C(=O)N[C@@H](CC(N)=O)C(=O)N[C@H]2C(=O)N[C@H]3C(=O)N[C@H](C(=O)N[C@H](C(=O)O)c4cc(O)cc(O)c4-c4cc3ccc4O)[C@H](O)c3ccc(cc3)Oc3cc2cc(c3O)Oc2ccc(cc2Cl)[C@H]1O` [EREMOMYCIN AGLYCON], for which the minimal inhibitory concentration (MIC) in assay [1] was above 128 µg/mL; in assay [2], 32 µg/mL (≈ 28.8 µM); in assay [3], above 128 µg/mL; in assay [4] it was 16 µg/mL (≈ 14.4 µM); in assay [5], above 64 µg/mL; in assay [6], above 64 µg/mL. Further, the minimum inhibitory concentration (MIC) in assay [7] is 32 µg/mL (≈ 28.8 µM); in assay [8] it was 16 µg/mL (≈ 14.4 µM).
On to `CN[C@H](CC(C)C)C(=O)N[C@H]1C(=O)N[C@@H](CC(N)=O)C(=O)N[C@H]2C(=O)N[C@H]3C(=O)N[C@H](C(=O)N[C@H](C(=O)O)c4cc(O)cc(O)c4-c4cc3ccc4O)[C@H](O[C@@H]3C[C@@](C)(N)[C@H](O)[C@@H](C)O3)c3ccc(cc3)Oc3cc2cc(c3O[C@H]2O[C@@H](CO)[C@H](O)[C@@H](O)[C@@H]2O[C@H]2C[C@](C)(N)[C@@H](O)[C@H](C)O2)Oc2ccc(cc2Cl)[C@H]1O` [EREMOMYCIN], for which the minimal inhibitory concentration (MIC) in assay [1] was above 128 µg/mL; in assay [2] it was 0.25 µg/mL (≈ 0.16 µM); in assay [3], above 128 µg/mL; in assay [4], 0.25 µg/mL (≈ 0.16 µM); in assay [5], 8 µg/mL (≈ 5.13 µM); in assay [6], 8 µg/mL (≈ 5.13 µM). In addition, the MIC in assay [7] and in assay [8] was 0.25 µg/mL (≈ 0.16 µM) throughout.
With `N[C@H]1C(=O)N[C@@H]2Cc3ccc(c(Cl)c3)Oc3cc4cc(c3O)Oc3ccc(cc3Cl)[C@@H](O)[C@@H]3NC(=O)[C@H](NC(=O)[C@@H]4NC(=O)[C@@H](NC2=O)c2cc(O)cc(c2)Oc2cc1ccc2O)c1ccc(O)c(c1)-c1c(O)cc(O)cc1[C@@H](C(=O)O)NC3=O` [TEICOPLANIN AGLYCON], the MIC in assay [1] was above 128 µg/mL; in assay [2] it was 0.13 µg/mL (≈ 0.108 µM); in assay [3], above 128 µg/mL; in assay [4], 0.13 µg/mL (≈ 0.108 µM); in assay [5], 1 µg/mL (≈ 0.834 µM); in assay [6] it was 1 µg/mL (≈ 0.834 µM). Moreover, the MIC in assay [7] and in assay [8] was 0.25 µg/mL (≈ 0.209 µM) in each case.
